The source of these data is BindingDB's records for doi:10.1021/acs.jmedchem.8b00566 (Research Triangle Institute, 2018).

Test [1] concerns the target T1, Sodium-dependent serotonin transporter (Homo sapiens, UniProt P31645). The experiment in a line: Displacement of [3H]-Paroxetine from recombinant human full length SERT after 60 mins by scintillation counting. The method, boiled down: (§1)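 Outsourced radioligand displacement panel run to the provider's standard protocols. Full concentration–displacement curves were run in duplicate. IC50 came from nonlinear regression. Ki was calculated by Cheng–Prusoff from the IC50, the radioligand concentration and historical Kd values of the ligand.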

Test [2] has as its target T1, Sodium-dependent serotonin transporter. The experiment in a line: Inhibition of human SERT expressed in HEK293 cells assessed as reduction in SERT-mediated substrate uptake after 30 mins by fluorescence-based assay. The method, boiled down: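 HEK293 cells stably expressing human SERT were plated at 15000 cells/well in DMEM + 1% dialyzed FBS for at least 6 h. Medium was replaced with 20 mM HEPES/HBSS pH 7.4 and drug was added for 30 min at 37 °C. Fluorescent uptake dye was then added and read after 30 min at 37 °C (ex 440/em 520 nm). IC50 came from nonlinear regression of fluorescence versus concentration.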

Test [3] concerns the target Kappa-type opioid receptor (Homo sapiens, UniProt P41145). The experiment in a line: Binding affinity to human full length KOR after 60 mins by radioligand-based scintillation counting. The method, boiled down:
as §1

T1 sequence (P31645 whole entry): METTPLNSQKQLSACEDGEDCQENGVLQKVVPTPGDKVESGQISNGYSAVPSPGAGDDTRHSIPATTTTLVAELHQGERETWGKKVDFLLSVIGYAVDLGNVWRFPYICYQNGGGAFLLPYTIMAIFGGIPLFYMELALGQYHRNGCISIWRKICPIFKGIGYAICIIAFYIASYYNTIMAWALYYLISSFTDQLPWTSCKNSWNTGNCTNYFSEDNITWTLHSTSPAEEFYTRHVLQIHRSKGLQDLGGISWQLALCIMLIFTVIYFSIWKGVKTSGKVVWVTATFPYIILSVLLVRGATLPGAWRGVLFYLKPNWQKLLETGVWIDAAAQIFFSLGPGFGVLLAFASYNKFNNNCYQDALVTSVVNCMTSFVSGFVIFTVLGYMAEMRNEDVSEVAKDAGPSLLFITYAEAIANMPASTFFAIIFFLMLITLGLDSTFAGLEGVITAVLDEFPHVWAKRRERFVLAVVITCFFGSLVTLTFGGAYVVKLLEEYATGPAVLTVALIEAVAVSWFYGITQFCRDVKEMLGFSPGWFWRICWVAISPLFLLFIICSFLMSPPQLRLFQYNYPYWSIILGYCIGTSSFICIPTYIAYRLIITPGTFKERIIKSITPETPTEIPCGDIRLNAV
Kappa-type opioid receptor, sequence (P41145 whole entry): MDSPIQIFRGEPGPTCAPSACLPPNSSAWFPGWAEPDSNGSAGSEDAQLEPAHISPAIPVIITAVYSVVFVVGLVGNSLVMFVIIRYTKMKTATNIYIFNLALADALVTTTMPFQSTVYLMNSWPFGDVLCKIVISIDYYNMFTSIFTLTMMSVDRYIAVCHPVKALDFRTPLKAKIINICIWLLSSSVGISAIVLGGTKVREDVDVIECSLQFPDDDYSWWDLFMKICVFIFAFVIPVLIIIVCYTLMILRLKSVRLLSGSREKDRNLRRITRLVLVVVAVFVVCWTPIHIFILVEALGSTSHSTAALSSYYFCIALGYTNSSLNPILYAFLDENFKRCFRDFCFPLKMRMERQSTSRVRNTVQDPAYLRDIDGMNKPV

Usually Ki stands for a measure of affinity in units of concentration, obtained from inhibition or displacement. Broadly, the IC50 is the concentration that gives 50% inhibition. With `COCc1ccc(-c2ccc(N(C[C@@H](N)[C@@H](C)OC)C(=O)[C@@H]3C[C@H]3c3ccccn3)cc2)cc1`, the Ki in test [1] worked out at 750 nM; in test [3], 2290 nM. Besides, the IC50 in test [2] stood at 25100 nM.
